In the library only some 1% were active in any assay of this set; here they are far more common.
ERp5 block: ERp5 (human) disulfide isomerase inhibition. Q15084. inhibition, % at 9.99 µM. ERp5 insulin aggregation, absorbance 650 nm, 90 min. actives 0.05% (n = 350,000). AID 651711;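 active means mean replicate inhibition above about 25%, with every replicate also reaching it, limit read from the data, passing the limit was not always enough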
Target sequence (Q15084 whole entry, looked up): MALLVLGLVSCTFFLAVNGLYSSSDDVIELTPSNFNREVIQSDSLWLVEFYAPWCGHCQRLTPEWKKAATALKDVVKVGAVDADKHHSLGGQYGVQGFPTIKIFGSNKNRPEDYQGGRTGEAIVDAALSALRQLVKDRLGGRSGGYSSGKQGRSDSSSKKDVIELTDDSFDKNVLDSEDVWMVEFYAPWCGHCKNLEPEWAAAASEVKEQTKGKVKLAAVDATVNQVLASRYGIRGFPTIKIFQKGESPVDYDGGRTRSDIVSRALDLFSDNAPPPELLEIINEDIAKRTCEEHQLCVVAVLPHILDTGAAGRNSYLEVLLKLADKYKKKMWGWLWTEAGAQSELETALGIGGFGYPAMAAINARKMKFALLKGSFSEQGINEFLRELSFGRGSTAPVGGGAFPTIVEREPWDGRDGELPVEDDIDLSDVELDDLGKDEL
PvdQ acylase: blocks Pseudomonas aeruginosa PvdQ acylase activity; purified PvdQ acylase, fluorescence plate reader; inhibition, % at 10 µM; actives 0.063% (n = 340,000); AID 488965; in the data active means inhibition above about 30%, passing the limit was not always enough;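 further: 0% = vehicle neutral wells and 100% = reference inhibitor wells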
IMP-1 inh: inhibitors of Pseudomonas aeruginosa IMP-1 metallo-beta-lactamase; purified IMP-1, nitrocefin hydrolysis, epi-absorbance fluorescence; inhibition, % at 5.6 µM; actives 0.45% (n = 290,000);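 active means inhibition above the mean plus 3 SD of all compounds in the same screening run, cut at about 4.5% in these data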;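 further: 0% = IMP-1 with DMSO and 100% = DMSO wells lacking enzyme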
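System: Purified IMP-1 | Read-out basis: Percent enzyme inhibition | Controls: IMP-1 with DMSO as 0%, enzyme-free DMSO as 100% | Replicates: One well per compound | Doses: 5.6 µM nominal single concentration | Detection: Epi-absorbance fluorescence, 480 nm excitation, 530 nm emission | Incubation: 25 °C, 15 min preincubation, 25 min reaction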
PDI inh: PDI (human) enzyme inhibition | P07237 | PDI insulin aggregation turbidity, A650, 90 min | inhibition, % at 10 µM | actives 0.052% (n = 350,000) | AID 588391;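 active means mean inhibition across replicates of 30% or more, whatever share of single replicates reach that level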
VIM-2 inh: inhibitors of Pseudomonas aeruginosa VIM-2 metallo-beta-lactamase | AID 1527 | purified VIM-2, nitrocefin hydrolysis, epi-absorbance fluorescence | inhibition, % at 5.6 µM | actives 0.89% (n = 290,000);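 active means inhibition above the mean of all tested compounds plus 3 SD, cutoff set per screening run, cut at about 7.5% in these data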;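 further: red hydrolysis product quenches plate fluorescence so inhibitors raise well fluorescence; 0% = enzyme with DMSO and 100% = DMSO without enzyme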
PglD DTNB: inhibitors of Campylobacter jejuni PglD acetyltransferase. purified PglD enzyme, DTNB colorimetric CoA detection. inhibition, % at 12.5 µM. actives 0.098% (n = 360,000). AID 602405; in the data active means inhibition above about 16%, passing the limit was not always enough
Starred values were filed as active, the others as inactive; . = no result given; ! = not active in a repeat.

SMILES | ERp5 block | PvdQ acylase | IMP-1 inh | PDI inh | VIM-2 inh | PglD DTNB
CCc1ccc(-n2c(O)c(/C=N/NC(=O)c3ccncc3)c(=O)[nH]c2=O)cc1 | . | 2 | 13* | -4 | -3 | .
CN1CCN(C(=O)CN=[N+]=[N-])CC1 | -4 | . | . | . | . | .
CCCCn1c(O)c(C(C)=NCCCn2ccnc2)c(=O)[nH]c1=O | . | 1 | -2 | -9 | 3 | -6
CCOC(=O)C1=CC(=C2C(=O)N(CC)C(=S)N(CC)C2=O)c2ccccc2O1 | 0 | . | 6.2* | . | -2 | .
CCOC(=O)c1c(N)n(CCN2CCCCC2)c2nc3ccccc3nc12 | -7 | -10 | 2 | -8 | 7.8* | 3
COC(=O)[C@H]1[C@H](CO)[C@H]2Cn3c(ccc(C4=CCCCC4)c3=O)[C@@H]1N2Cc1ccccc1OC | 0 | . | . | . | . | .
N#Cc1cccc(-c2ccc([C@H]3[C@@H](CO)N4CCCCN(C(=O)Cc5ccncc5)C[C@@H]34)cc2)c1 | -4 | . | . | . | . | -1
CCN1C(=O)NC(=O)/C(=C\c2cn(CC(=O)N3CCCCC3)c3ccccc23)C1=O | 2 | 5 | -2 | -1 | 11* | 0
CN1CCC(N(C)c2nc(-c3ccc([N+](=O)[O-])cc3)nc3ccccc23)CC1 | . | 5 | -2 | -5 | 9.9* | .
C=CCOC(=O)COc1cc(C)cc2oc(=O)c3c(c12)CCC3 | . | -25 | -2 | -4 | 5 | -2
CCCNC(=O)[C@@H]1[C@@H](CO)[C@@H]2Cn3c(cccc3=O)[C@@H]2N1CC | -1 | . | . | . | . | .
COc1cc(CC2(CCc3ccncc3)C(=O)NC(=O)NC2=O)cc(OC)c1OC | 8 | -4 | -3 | 10 | -1 | .
CC(C)c1ccc(-n2c(O)c(/C=N/NC(=O)c3ccncc3)c(=O)[nH]c2=O)cc1 | -10 | 11 | -3 | 0 | -4 | .
CC(Cc1ccccc1Sc1ccccc1O)N(C)C (stereo not drawn) | . | 11 | -4 | 38* | -1 | 3
O=[N+]([O-])c1ccc(NCc2ccccc2)c2nonc12 | -1 | . | 30* | . | 23* | .
Cc1cccc(-n2c(O)c(/C=C/C=Nc3ccccc3)c(=O)[nH]c2=O)c1 | . | -3 | 3 | -4 | 1 | .
C=CCn1c(O)c(/C(CC)=N/NC(=S)Nc2ccccc2)c(=O)[nH]c1=O | 3 | -5 | -2 | -2 | 8.9* | 3
CCCNC(=O)N1[C@@H]2c3ccc(-c4cccc(C(=O)N(C)C)c4)c(=O)n3C[C@H]1[C@H](CO)[C@H]2C(=O)O | 3 | . | . | . | . | .
CC(=NCCCn1ccnc1)c1c(O)n(C)c(=O)n(C)c1=O | . | -9 | -2 | -3 | 66* | 7
Cn1ncnc2c(=O)n(C)c(=O)nc1-2 | . | 8 | . | 175* | . | -10
CC(C)(C)n1cc(C(=O)c2ccccc2OCCCF)cn1 | -2 | 5 | -1 | 1 | 11* | 7
O=[N+]([O-])c1ccc(NCc2ccc(Cl)cc2)c2ccncc12 | 1 | -29 | -2 | 3 | -2 | 8
O=C(O)c1ccccc1-c1ccc(C=C2C(=O)N(c3ccccc3)C(=S)N(c3ccccc3)C2=O)o1 | 1 | -15 | 14* | 4 | 1 | 3
C=CCn1c(O)c(C=Nc2ccc(N(CC)CC)cc2)c(=O)[nH]c1=O | . | 5 | 5.3* | 7 | -5 | .
C[C@H](CO)N1C[C@H](C)[C@@H](CN(C)C(=O)Oc2ccc3ccccc3c2)OCc2cn(nn2)CCCC1=O | 54*! | . | . | -2 | . | 2
SMILES | ERp5 block | PvdQ acylase | IMP-1 inh | PDI inh | VIM-2 inh | PglD DTNB
O=c1[nH]c(O)c(N=Nc2cc(C(F)(F)F)ccc2Cl)c(=O)[nH]1 | 5 | -6 | 0 | 1 | 11* | .
Cc1cc(OCC(=O)NCc2ccc(S(N)(=O)=O)cc2)c2c3c(c(=O)oc2c1)CCC3 | 28* | 6 | -3 | 1 | 9.4* | -4
CC1=C(O)C(=O)C=C2C1=CC=C1C2(C)CCC2(C)C3CC(C)(C(=O)O)CCC3(C)CCC12C (stereo not drawn) | 11 | -2 | . | 63* | . | .
Cn1c(O)c(/C=C/C=Nc2ccccc2)c(=O)n(C)c1=S | . | -5 | 6.1* | -11 | 5 | .
Cc1cc(OCc2nn[nH]n2)c2c3c(c(=O)oc2c1)CCCC3 | . | 5 | 1 | 9 | 9.0* | .
CCCNC(=O)N1[C@@H]2Cn3c(ccc(-c4cccc(C(=O)N(C)C)c4)c3=O)[C@H]1[C@@H](C(=O)O)[C@@H]2CO | 4 | . | . | . | . | .
C/C=C/c1ccc(C2[C@@H]3CN(Cc4cocn4)C[C@H]2N3)cc1 (stereo partly drawn) | -3 | . | . | . | . | .
COC(=O)[C@@H]1[C@@H](CO)[C@@H]2Cn3c(cccc3=O)[C@@H]2N1CC1CC1 | -3 | . | . | . | . | 2
COC(=O)[C@@H]1[C@@H](CO)[C@@H]2Cn3c(ccc(C4=CCCCC4)c3=O)[C@H]1N2CC1CCCCC1 | 1 | . | . | . | . | .
CC[C@H]1C=C(C(=O)N[C@@]2(C(=O)O)C[C@H]2CC)[C@H]2CCC(=O)[C@H]2C1 | 4 | . | . | . | . | .
CN1C(=O)CN=C(c2ccccc2Cl)c2cc(Br)ccc21 | 2 | -2 | 11* | -9 | -2 | 3
O=C(Cc1cccnc1)N1CCCCN2[C@H](CO)[C@H](c3ccc(/C=C/c4ccccc4)cc3)[C@@H]2C1 | 0 | . | . | . | . | -2
CCCNC(=O)[C@H]1[C@H](CO)[C@H]2Cn3c(cccc3=O)[C@H]2N1CC | 3 | . | . | . | . | .
C=CCn1c(O)c(C=Nc2ccc(F)cc2)c(=O)[nH]c1=O | -1 | 2 | -2 | -2 | -1 | -3
O=C1NC(=S)NC(=O)C1=Cc1ccc(Br)s1 | -2 | -16 | 7.1* | -1 | 3 | 11
CCN1C(=O)C(=C2C=C(C)OC(C)=C2)C(=O)N(CC)C1=S | 4 | -9 | -1 | 4 | -2 | .
COc1ccc(CC(C)Nc2cccc(F)c2)cc1 (stereo not drawn) | -1 | 36* | 0 | -35 | -1 | -21
CCN1C(=O)NC(=O)/C(=C\c2cn(CC(=O)N3CCCC3)c3ccccc23)C1=O | -1 | -19 | 1 | -16 | 3 | 2
CCN(CC)P(=O)(NC(=O)C(Cl)(Cl)Cl)N(CC)CC.[Cl-].[Cl-].[Cl-].[Nd+3] | 1 | -14 | 22* | -2 | -1 | 2
CN1CCN(C(=O)COc2ccc(-c3nc4ccccc4s3)cc2)CC1 | . | -8 | 0 | 2 | 7.8* | -1
C=CCn1c(O)c(/C=C2/C=c3ccccc3=N2)c(=O)[nH]c1=S | 1 | 6 | 11* | 0 | 1 | -1
Cc1cc(OCc2ccc([N+](=O)[O-])cc2)c2c3c(c(=O)oc2c1)CCCC3 | 1 | -9 | -1 | 0 | 0 | 1
O=C(NC[C@H]1CC[C@@H]2NC[C@@H]2O1)C1CCCC1 | 3 | . | . | . | . | .
C[C@H]1CN([C@@H](C)CO)C(=O)CCCn2cc(nn2)CO[C@H]1CN(C)C(=O)Oc1ccc2ccccc2c1 | -2 | . | . | . | . | 3
COc1cc2c(cc1OC)-c1c(OC)c(OC)c(OC)c3ccnc(c13)C2=O | . | . | -4 | . | 9.4* | .
O=C(O)c1ccccc1N=Nc1c(O)[nH]c(=O)[nH]c1=O | 4 | -12 | -4 | -1 | -3 | -6

Screens from PubChem BioAssay.
